Compound activity from PubChem.
IDE cell activ: IDE (human) activation, cell-based; AID 493087; activation, % at 5.96 µM; HEK cells, FAbeta-B cleavage, fluorescence polarization; 0% vehicle, 100% cell-free pure enzyme wells; P14735; actives 0.073% (n = 340,000);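 active means activation above the mean of all tested compounds plus 3 SD, set per screening campaign, cut at about 17% in these data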
Target sequence (P14735 whole entry, looked up): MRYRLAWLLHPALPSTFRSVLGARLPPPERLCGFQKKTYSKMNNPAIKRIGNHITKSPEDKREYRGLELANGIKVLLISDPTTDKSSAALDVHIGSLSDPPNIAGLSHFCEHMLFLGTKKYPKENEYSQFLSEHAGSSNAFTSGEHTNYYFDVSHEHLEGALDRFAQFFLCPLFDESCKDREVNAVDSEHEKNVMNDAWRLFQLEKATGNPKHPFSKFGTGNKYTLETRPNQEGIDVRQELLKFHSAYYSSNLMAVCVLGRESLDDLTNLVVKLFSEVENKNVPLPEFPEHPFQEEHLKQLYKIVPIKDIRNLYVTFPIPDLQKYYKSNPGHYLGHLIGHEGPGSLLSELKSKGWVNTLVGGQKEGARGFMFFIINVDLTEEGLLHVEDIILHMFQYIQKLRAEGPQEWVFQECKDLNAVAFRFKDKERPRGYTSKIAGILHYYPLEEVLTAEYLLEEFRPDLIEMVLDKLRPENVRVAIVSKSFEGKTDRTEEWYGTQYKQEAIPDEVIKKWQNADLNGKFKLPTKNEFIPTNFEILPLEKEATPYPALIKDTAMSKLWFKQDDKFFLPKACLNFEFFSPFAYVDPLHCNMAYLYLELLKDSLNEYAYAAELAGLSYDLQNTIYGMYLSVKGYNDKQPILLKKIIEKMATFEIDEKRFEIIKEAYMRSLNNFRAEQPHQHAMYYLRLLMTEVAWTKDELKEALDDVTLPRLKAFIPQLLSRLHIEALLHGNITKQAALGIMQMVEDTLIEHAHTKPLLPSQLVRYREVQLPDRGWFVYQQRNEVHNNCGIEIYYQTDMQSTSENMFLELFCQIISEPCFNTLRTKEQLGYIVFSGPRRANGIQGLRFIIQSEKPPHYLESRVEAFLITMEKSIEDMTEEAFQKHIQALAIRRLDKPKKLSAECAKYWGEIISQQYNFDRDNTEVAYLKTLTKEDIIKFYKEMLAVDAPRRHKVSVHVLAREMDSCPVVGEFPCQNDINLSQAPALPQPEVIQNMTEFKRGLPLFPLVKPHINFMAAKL
CSN deneddyl inh: CSN deneddylation inhibition. Q92905. Purified CSN, SCF-Nedd8-OG deneddylation, fluorescence polarization. inhibition, % at 12.5 µM. actives 0.38% (n = 360,000). AID 651999;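 active means pattern-corrected inhibition above about 35%, with an unprinted fluorescence ratio check between 0.5 and 1.5, limit read from the data, passing the limit was not always enough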
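assay system = purified human Csn5 enzyme expressed in HEK293T cells | amount = 0.24 nM enzyme | buffer or medium = Tris/NaCl/DTT buffer, pH 7.5 | reagent = 10 nM SCFSkp2-Nedd8OG | compound = one concentration, 12.5 µM, 0.25% DMSO | times = 90 min reaction at room temperature | signal = FP | read-out basis = % inhibition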
IDE inh: inhibits human insulin-degrading enzyme in HEK cells | inhibition, % at 5.59 µM | FAbetaB cleavage, fluorescence polarization | P14735 | actives 0.41% (n = 320,000);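 active means percent inhibition above the average of all tested compounds plus 3 SD, set per screening campaign, cut at about 16% in these data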;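 further: IDE supplied by intact live HEK cells; FP after avidin binding of uncleaved biotin substrate so inhibition keeps polarization high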
HNF4A DNA FP: change in binding of human HNF4 alpha to DNA; P41235; HNF4a-FITC DNA binding, fluorescence polarization, 1 h; activity change, % at 10 µM; actives 0.3% (n = 360,000); AID 1224865; in the data active means activity change above about 30%, passing the limit was not always enough
TPT1 inhibitor: blocks Candida albicans tRNA 2'-phosphotransferase. recombinant caTPT1, FP RNA substrate dephosphorylation. inhibition, % at 5 µM. actives 0.81% (n = 300,000). AID 1962;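 active means inhibition above the mean of all tested compounds plus 3 SD, set per screening campaign, cut at about 24% in these data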
TPT1 inh confirm: TPT1 (C. albicans) inhibition, confirmation; inhibition, % at 5 µM; AID 2149; recombinant caTPT1, fluorescence polarization, RNase T1 coupled; actives 74% (n = 2,400); shares compounds with TPT1 inhibitor;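 active means inhibition above the primary screen limit, the mean inhibition of all tested compounds plus 3 SD, cut at about 25% in these data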
RNase T1 counter: blocks Aspergillus oryzae RNase T1, a TPT1 counter-screen | actives 83% (n = 2,400) | inhibition, % at 5 µM | RNase T1 cleavage, fluorescence polarization, 1536-well | shares compounds with TPT1 inhibitor;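 active means inhibition above the solvent-only control well mean plus 3 SD, limit set per screening run, cut at about 23% in these data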;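 further: inhibitors block cleavage so intact labeled substrate keeps polarization high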
IDE inh confirm: cellular human IDE inhibition, confirmation. shares compounds with IDE inh. HEK cells, FAbetaB cleavage, fluorescence polarization. inhibition, % at 5.59 µM. actives 51% (n = 1,200). AID 435028;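 active means mean inhibition across triplicate wells above the cutoff set by the earlier primary insulin-degrading enzyme screen, cut at about 16% in these data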
HEK293 tox: counter-screen for IDE inhibitors: cytotoxicity in HEK cells | shares compounds with IDE inh | HEK293 cytotoxicity, ATP luminescence | inhibition, % at 5.59 µM | actives 28% (n = 1,200) | AID 449730; in the data active means inhibition above about 22%
Hits are given with their value; n = inactive; x = no result shown; + = active, no number. Hits are enriched below; roughly 1.4% of the tested compounds scored in any of these assays.

SMILES	IDE cell activ	CSN deneddyl inh	IDE inh	HNF4A DNA FP	TPT1 inhibitor	TPT1 inh confirm	RNase T1 counter	IDE inh confirm	HEK293 tox
N=c1oc2cc(O)ccc2cc1C(=O)Nc1ccc(Br)cc1	n	n	n	n	n	x	x	x	x
CCOc1cc(/C=C2/SC(=S)N(CC3CCCO3)C2=O)ccc1O (stereo not drawn)	n	n	35	42	30	35	47	123	24
CN1/C(=C\C(=O)COc2ccc3c(c2)OCO3)C(C)(C)c2ccccc21	n	n	n	n	32	34	43	x	x
CCCCc1ccc(CC2S/C(=C(\C#N)C(=O)N3CCOCC3)N(c3ccccc3)C2=O)cc1 (stereo not drawn)	n	n	n	n	35	62	74	x	x
C=CCN1C(=O)/C(=C/C=C2/N(CC)c3ccc(S(=O)(=O)N(C)C)cc3N2CC)SC1=S	n	n	22	n	161	144	138	160	39
COc1ccc(/C=C/C(=O)c2c(O)cc(C)oc2=O)c(OC)c1	n	n	20	n	134	54	75	n	n
O=C1/C(=C\c2cccc(O)c2)SC(=S)N1Cc1ccccc1	n	n	n	n	n	x	x	x	x
O=C(N/N=C/c1sc2ccccc2c1O)c1ccccc1	n	n	34	n	135	135	128	62	115
COc1ccc(OC)c(CN2C(=O)c3ccccc3C2c2nnnn2Cc2ccccc2)c1 (stereo not drawn)	x	n	x	n	x	x	x	x	x
Cc1cc(/C=c2/sc3nc4ccccc4n3c2=O)c(C)n1-c1ccccn1	n	n	n	n	n	x	x	x	x
CCOC(=O)[C@]12CCCC=C1N(CCC1=CCCCC1)C(=O)[C@H](CC(=O)N1CCC(c3ccccc3)CC1)C2	x	n	x	n	x	x	x	x	x
CCCCNC(=O)c1nc(C2CCN(S(=O)(=O)c3ccc(S(C)(=O)=O)cc3)CC2)oc1-c1ccccc1	x	n	x	n	x	x	x	x	x
COCCN1C(=O)/C(=C/c2ccc(N3CCCC3)cc2)SC1=S	n	n	26	n	133	138	131	77	n
CCN1C(=O)/C(=C2/Sc3ccccc3N2CC)S/C1=N\c1ncn[nH]1	n	n	n	n	36	57	69	x	x
COc1ccc(C(=O)N/N=C/c2sc3ccccc3c2O)cc1	n	n	17	n	139	145	135	33	87
CCN(CC)c1ccc(/C=C(\C#N)C(=O)c2ccc(Br)cc2)cc1	n	n	68	n	137	104	103	51	n
CCOC(=O)c1sc(=NC(=O)c2cccc(OC)c2)n(C)c1C	n	n	n	n	64	n	n	x	x
COc1ccc(C2C(C(C)=O)=C(C)N=c3s/c(=C\c4cc(C)n(C)c4C)c(=O)n32)c(OC)c1 (stereo not drawn)	n	n	116	n	132	134	127	26	n
COC(=O)[C@]12CCCCC=C1N(Cc1cccc3ccccc13)C(=O)[C@H](CC(=O)NCCC(C)C)C2	x	n	x	n	x	x	x	x	x
CCNC(=O)CSC1=N/C(=C\c2ccc(O)c(OCC)c2)C(=O)N1c1ccc(OC(F)F)cc1	n	47	70	90	90	102	97	148	n
CN1/C(=C\C=C2/SC(=S)N(CC(=O)O)C2=O)C(C)(C)c2ccccc21	n	n	133	n	79	74	78	26	n
CCCCNC(=O)C(NC(=O)c1ccc2c(c1)OCO2)C(=O)c1ccccc1 (stereo not drawn)	x	n	x	n	x	x	x	x	x
CN1/C(=C\C(=O)C(F)F)C(C)(C)c2ccccc21	n	n	n	n	n	x	x	x	x
O=C(C1=NN(c2ccccc2)C2C(=O)N(c3ccccc3)C(=O)C12)c1ccccc1 (stereo not drawn)	n	n	19	n	28	32	45	23	n
COc1ccc(/C=C2\Oc3cc(OCC(=O)N4CCC[C@H]4CO)ccc3C2=O)c(OC)c1	n	n	n	n	65	85	93	x	x
SMILES	IDE cell activ	CSN deneddyl inh	IDE inh	HNF4A DNA FP	TPT1 inhibitor	TPT1 inh confirm	RNase T1 counter	IDE inh confirm	HEK293 tox
Nc1c(C(=O)Nc2nc3ccccc3s2)sc2nc(-c3cccs3)ccc12	n	n	29	n	30	27	38	37	81
O=C(NCC1CCOCC1)c1ccc(-c2ccc(F)c(F)c2)c2ccoc12	x	n	x	n	x	x	x	x	x
O=C(C1=NN(c2ccccc2)C2C(=O)N(c3ccccc3Cl)C(=O)C12)c1ccccc1 (stereo not drawn)	n	n	24	n	31	32	46	29	n
Cc1cc(N2CCCC2)ccc1/C=C1\NC(=S)N(C)C1=O	n	n	79	n	164	167	154	116	n
O=C(O)C(=O)/C(=C\c1ccc([N+](=O)[O-])cc1)c1ccc2ccccc2n1	n	n	n	n	n	x	x	x	x
Cc1c(OCC(=O)N2CCC[C@@H]2C(=O)O)ccc2c3c(c(=O)oc12)CCC3	n	n	n	n	n	x	x	x	x
CN(C)c1ccc(/C=C(\C#N)C(=O)Nc2nc3c(s2)CCN(Cc2ccccc2)C3)cc1	n	n	38	n	+	132	146	58	n
CCCCn1nnnc1C(c1ccccc1)N1CCN(C/C=C/c2ccccc2)CC1 (stereo not drawn)	x	n	x	n	x	x	x	x	x
CCN(CC)c1ccc(/C=C(\C#N)C(N)=S)cc1	n	n	22	n	104	n	n	n	n
O=C(C(=O)N1CCC(Cc2ccccc2)CC1)c1cccs1	x	n	x	n	x	x	x	x	x
CC(C)=C(C#N)c1nc2ccccc2s1	n	n	38	n	25	n	n	n	n
COc1cccc2cc(C(=O)N3CC(C)OC(C)C3)c(=O)oc12 (stereo not drawn)	n	n	n	n	n	x	x	x	x
Cc1cccc(-c2noc(CCCC(=O)NC3CCCCC3)n2)c1	n	n	n	n	n	x	x	x	x
CC(=O)/C=C1\OCc2cc(OCc3ccccc3)ccc21	x	n	x	n	x	x	x	x	x
Cc1ccc(NC(=O)c2ccc(S(=O)(=O)NCc3cccnc3)cc2)c(C)c1	n	n	n	n	n	x	x	x	x
CC[n+]1c(/C=C/C=C/N(C(C)=O)c2ccccc2)sc2cc(OC)ccc21	x	x	40	x	56	76	81	35	63
Cc1[nH]nc2c1C(CC(C)C)C(C#N)=C(N)O2 (stereo not drawn)	x	n	n	n	n	x	x	x	x
